Laboratory results reported in ChEMBL document CHEMBL4513216, “Probing the Open Global Health Chemical Diversity Library for Multistage-Active Starting Points for Next-Generation Antimalarials” (ACS Infect Dis, 2020).

assay: Toxicity liver stage against HepG2, at 10uM; assay type: cell-based; design: test concentration 10 uM, cell line HepG2-A16-CD81EGFP; settings: human, HepG2-A16-CD81EGFP cells; read-out: INHIBITION
Outline: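 Uninfected HepG2-A16-CD81EGFP cells, 3 × 10^3 per well, 1536-well, plated on prespotted compound at 10 μM final, parasite-free screening media added to match infected plates; puromycin 10 μM positive, DMSO 0.5% negative; run in parallel with 48 h PbLuc assay at 37 °C, 5% CO2; viability by CellTiter-Glo luminescence, normalized to controls.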

Row | Structure (SMILES) | cytotoxicity at 10 µM [%]
1 | Cc1cccc(NC(=O)CNC(=O)Cn2ncc(Cl)c(Cl)c2=O)c1C | 12.7
2 | CCCNC(=O)CNC(=O)CCc1ccccc1Br | 12.3
3 | Cc1n[nH]c2nc(-c3cc(Br)ccc3O)cc(C(=O)O)c12 | 0.0962
4 | Cc1c(C2SCC(=O)Nc3c2c(O)nn3C2CCCC2)cnn1C (centres undefined) | 1.58
5 | O=C(Cn1ccc2c(Cl)cccc21)Nc1nc[nH]n1 | -1.88
6 | COCC(=O)N1CCc2[nH]c(=O)ccc2C1 | 4.11
7 | CC(C)Cn1c2c(ccc1=O)CC(N)CC2 (centres undefined) | 8.03
8 | O=C(c1ccc(F)c(F)c1)N1C[C@H]2CNC[C@H]2C1 | 5.82
9 | Cc1nc(N2CCOCC2)nc2c1CN(C(=O)C(C)C)CC2 | 0.552
10 | Cc1n[nH]c2c1C(c1ccc(O)c(Cl)c1)SCC(=O)N2 (centres undefined) | 10.4
11 | CCN1CC2(CC1=O)CN(C(=O)c1ccco1)CCN(C(=O)N(C)C)C2 (centres undefined) | -8.37
12 | CC1CCN(C(=O)C(C)n2cc(Br)cn2)CC1 (centres undefined) | 11.3
13 | COc1cccc(-c2cc(C(=O)N3N=C(C)CC3(O)C(F)F)[nH]n2)c1 (centres undefined) | 8.46
14 | CCN(Cc1nonc1C)C(=O)c1ccc(Br)o1 | 0.621
15 | Cc1nn(C)c(C)c1CN(C)CC1(O)CCCN(C)C1 (centres undefined) | 6.5
16 | O=C(NCC1CC1)c1nnc2ccc(Cl)cc2n1 | 0.318
17 | O=C(CCN1CCOCC1)NC(Cc1ccsc1)c1nccs1 (centres undefined) | 3.35
18 | CNC(=O)CCc1cc(C)nc(C2CCN(C(=O)CN(C)C)CC2)c1 | -3.48
19 | Cc1cc(N2CCCC(c3nccnc3N(C)C)C2)ncn1 (centres undefined) | -1.77
20 | Cc1nc(NCCO)cc(C(C)Cn2nc(C)c(C)c2C)n1 (centres undefined) | 4.41
21 | c1cc(-c2cnc(NC3CC3)nc2[C@@H]2CCCO2)ccn1 | 8.72
22 | Cc1cnc(-c2nc(O)c3c(n2)CN(C(=O)CC2CCCC2)CC3)cn1 | -1.37
23 | Cc1ccc(CNCCN2CCOCC2)o1 | -2.62

Row | Structure (SMILES) | cytotoxicity at 10 µM [%]
24 | Cc1noc(C)c1-c1cccc(C2CCNCC2)n1 | 2.98
25 | CC1CCC(NCCNC(=O)c2cccs2)CC1 (centres undefined) | -11.8
26 | Cc1ccc(-c2nnc(SCC(=O)O)n2-c2ccccc2)cc1 | -4.9
27 | COc1cccc(CNC(=O)c2ccccc2-n2cc(CN)cn2)c1 | -21
28 | O=C(c1cnco1)N1C[C@@H](O)[C@H](Oc2cccc(F)c2)C1 | -17.5
29 | Cc1ncsc1C(=O)N1CCCC(c2cc(C(F)F)n3ncnc3n2)C1 (centres undefined) | 4.05
30 | O=C(NC1CC1)c1cc(C(F)(F)F)cc(C(=O)NC2CC2)n1 | 9.97
31 | Cc1noc(CN2CCN(c3cncc(Cl)n3)CC2)n1 | 2.74
32 | CC(C#N)CN(C)C(=O)CCNC(=O)OC(C)(C)C (centres undefined) | 4.94
33 | CCC(NC(=O)Cn1ccc(=O)n(C)c1=O)c1ccc(OC)cc1 (centres undefined) | 2.19
34 | O=C1CCN(C(=O)CCc2ccc(Cl)cc2Cl)CCN1 | 1.88
35 | COc1ccccc1CN(C)C(=O)C[S+]([O-])Cc1cc(C)on1 (centres undefined) | 0.788
36 | CC1CN(C(=O)c2sccc2Br)CCO1 (centres undefined) | 5.15
37 | Cc1nc(Cn2cc(C#N)c(=O)c3ccccc32)no1 | 9.95
38 | CC1CCN(C(=O)C2CCN(S(C)(=O)=O)CC2)c2ccccc21 (centres undefined) | -9.28
39 | Cc1ccc(CN2CCOCC2)cc1NCc1ccsc1 | -8.84
40 | COCCC(=O)N(CCC#N)c1ccc2c(c1)OCCO2 | -1.23
41 | Cc1cc(CNc2ccc(C(=O)N3CCc4ccccc43)cn2)on1 | -0.0529
42 | Cc1nc(COc2ccc(OC(C)C(N)=O)cc2)oc1C (centres undefined) | -1.65
43 | Cc1cc(C(=O)NC2CCN(c3ncccc3C#N)CC2)no1 | -7.25
44 | Cc1ccc(C)c(S(=O)(=O)CCN2CCCC2Cn2cccn2)c1 (centres undefined) | -8.78
45 | Cc1oc(-c2ccsc2)nc1CC(=O)NCCCS(C)(=O)=O | -11.2
46 | Cc1nn(CC(=O)N2CCN(c3ncccn3)CC2)c(C)c1Cl | 0.215

Row | Structure (SMILES) | cytotoxicity at 10 µM [%]
47 | O=C(Nc1cccn(CC(F)(F)F)c1=O)c1ccncc1F | 0.315
48 | CC(C)OCCS(=O)(=O)N1CCCC1c1cccc(N(C)C)c1 (centres undefined) | -1.22
49 | Cc1cc(C)c2c(c1)C(NC(=O)CSCC(N)=O)CCO2 (centres undefined) | -6.94
50 | CCC(NC(=O)CS(=O)(=O)C1CCCC1)c1cc(F)ccc1F (centres undefined) | 0.217
51 | CCc1nc(CC(=O)N2CCC(C(=O)N3CCCCC3)CC2)cs1 | 4.92
52 | Cc1cnc(CNc2ccc(C(=O)NCc3ccco3)cc2C)o1 | -4.51
53 | O=C(NCC1(Sc2ccccc2)CC1)c1cc[nH]n1 | -5.96
54 | O=C(NCC(CO)Cc1ccc(Cl)cc1)c1ccncc1Cl (centres undefined) | 5.21
55 | CCOC1CCCN(C(=O)Nc2cnn(CC(F)F)c2)C1 (centres undefined) | -1.84
56 | COCC1CCCN(C(=O)c2ccc(NC(=O)CC(C)C)c(C)c2)C1 (centres undefined) | -5.76
57 | CC(C)C(O)CNC(=O)Nc1cnn(Cc2ccccc2)c1 (centres undefined) | 6.61
58 | CCC(=O)NCc1cc(Br)ccc1OC(F)F | 17.2
59 | Cc1cc(C(=O)NC2CCCN(c3ccccc3)C2=O)on1 (centres undefined) | 24.7
60 | O=C(NCc1ccoc1)Nc1ccc(CN2CCOC2=O)cc1 | 14.1
61 | COc1cc(NC(=O)c2cc(C)sc2C)c(C(=O)N(C)C)cc1OC | -10.6
62 | COCCN(C)C(=O)c1ccc(OC)cc1O | -3.19
63 | CCCNC(=O)c1cc2c(s1)CCN2c1ncccn1 | -105
64 | CNC(=O)[C@H]1C[C@@H]2CN(C(=O)c3ccc(C)nc3)C[C@@H]2N1C | -107
65 | Cc1ccc(=O)n(CC(=O)N(C)Cc2csc(-c3cccs3)n2)n1 | 6.23
66 | Cc1cnc(C)c(N2CCN(CC3CCCO3)CC2)n1 (centres undefined) | 5.82
67 | CC(C)c1cc(CN(C)C(=O)CN2CCNC2=O)no1 | -6.1
68 | CC(=O)N[C@@H]1CN(Cc2ccccc2-n2nc(C)cc2C)C[C@H]1C(C)C | 4.01
69 | Cc1cccc(CN2CCC(Cc3ccccc3F)CC2)n1 | 1.88

Row | Structure (SMILES) | cytotoxicity at 10 µM [%]
70 | COc1ccc(C(=O)N2C[C@@H](C(=O)O)[C@H](c3ccccc3)C2)c(O)c1 | -2.14
71 | CCCc1ccc(CN2CCN(C(=O)C(C)C)[C@@H]3CS(=O)(=O)C[C@@H]32)o1 | 5.39
72 | O=C1NCCN(C(=O)CCN2CCCO2)C1c1cccc(F)c1 (centres undefined) | 5.47
73 | CCc1nccc(CN2CCCC(CNC(=O)c3occc3C)C2)n1 (centres undefined) | 2.28
74 | NC(=O)c1cc2c(nc1N1C[C@H]3OC(=O)N(C4CCCC4)[C@H]3C1)CCC2 | 2.24
75 | Cc1ccc2c(C)c(C(=O)NCCc3csc(N)n3)oc2c1 | -8.79
76 | CCN(Cc1ccncc1)Cc1cn(-c2ccccc2)nn1 | -49.8
77 | CCn1ccnc1CN1CCC(Oc2cccc(F)c2)(C(=O)O)CC1 | 3.67
78 | COCc1cn(C2CCN(Cc3ccc(Cl)s3)CC2)nn1 | 5.43
79 | Cc1cccnc1CN(C)C(C(=O)O)c1ccc(-n2cccn2)cc1 (centres undefined) | -4.86
80 | CCC1(CO)CCCN(c2ncccc2C#N)C1 (centres undefined) | -9.06
81 | Cc1cc(CN2CCC(CNC(=O)c3ccc(O)c(Cl)c3)C2)[nH]n1 (centres undefined) | 13.3
82 | CCc1cc(NC2CCN(S(C)(=O)=O)CC2)n2nc(C)c(C)c2n1 | -12.2
83 | CN(C)CCN(C)C(=O)c1cnc2c(c1)nc(-c1ccccc1Cl)n2C | 9.3
84 | Cc1cc(=O)[nH]c(NCCNC(=O)C(c2ccc(F)cc2)N(C)C)n1 (centres undefined) | -29.5
85 | CCc1cnc(N)nc1NCCN1CCCCC1 | -17.8
86 | CN(C)S(=O)(=O)N1CCN(c2ccnc(N3CCCC3)n2)CC1 | -13.3
87 | CCc1ocnc1C(=O)N1CCCC1c1noc(C)n1 (centres undefined) | -8.77
88 | COc1ncccc1CNC(=O)c1c(C)oc(C)c1C | -14.5
89 | C=C(C)CN1CCC(C(=O)c2cc(F)ccc2F)CC1 | -14.1
90 | Cc1cc(C)c(CNC(=O)NCc2ccc(F)c(C)c2)c(=O)[nH]1 | -12.8
91 | CCc1nc2n(n1)CC(NCC(=O)Nc1cc(C)nn1C)CC2 (centres undefined) | -10.7
92 | Cc1nn(C)c(N2CCOCC2)c1CNC1COc2ccccc2C1 (centres undefined) | -17.9

Row | Structure (SMILES) | cytotoxicity at 10 µM [%]
93 | Cc1cccc2nc(CN3CCCC3Cn3cncn3)cn12 (centres undefined) | -6.97
94 | Cc1noc(C)c1C(=O)NCc1ccc(N2CCOCC2)nc1 | -7.91
95 | COc1ccc(C(=O)N2CCCS2(=O)=O)cc1OC | -17.6
96 | CSc1ccccc1C(=O)NCCCN1CCc2ccccc2C1 | -15.6
97 | CCCN1CCC(CNC(=O)C2(c3cccc(C)c3)CC2)C1 (centres undefined) | -13.4
98 | Cc1nccn1C1CCCN(C(=O)CCNc2ncccn2)C1 (centres undefined) | -13.7
99 | COCc1nc(C(=O)N2CCCC2c2noc(C)n2)cs1 (centres undefined) | -12
100 | COc1c(C2CCCN2CC(=O)Nc2cc(C)no2)c(C)nn1C (centres undefined) | -2.77
101 | Cc1nnc2n1CCN(CCOc1ccccc1)C2 | 2.24
102 | Cc1cnn(CC2CCCCN2C(=O)c2ccc3[nH]nnc3c2)c1 (centres undefined) | 4.19
103 | Cc1nc(Nc2nccs2)cc(C2CCCN2)n1 (centres undefined) | 63
104 | c1nc(CCC2CCCN2)cc(N2CCCCCC2)n1 (centres undefined) | -20.6
105 | CNC(=O)c1cc(C2CCCNC2)n[nH]1 (centres undefined) | 9.03
106 | CO[C@@H]1CC[C@H]2[C@H]1OCCN2CCOCc1ccccc1 | -114
107 | CN1CCN(C)C2(CCN(Cc3ccsc3)CC2)C1=O | 0.0221
108 | Cc1cc(C)nc(C2CCCNC2)n1 (centres undefined) | 9.85
109 | Cc1ccc(CN2CCCC3(CCCC(=O)N3C)C2)s1 (centres undefined) | -110
110 | O=C(O)[C@]12CCCN(C3CCOC3)C[C@H]1CN(c1nncs1)C2 (some centres undefined) | -106
111 | O=C(NCc1cccnc1)N1CCc2ncnc(NC3CC3)c2CC1 | -107
112 | CC(C)CN1CCC2(C1)CN(c1ncccn1)C2 | 4.73
113 | CCN1CC2(CC1=O)CN(Cc1ccco1)CCN(C(=O)N(C)C)C2 (centres undefined) | -6.05
114 | O=c1occ(CN2CCSCC2)c(O)c1CN1CCCC1 | -7.03
